SR-BI DiI-HDL act: activators of SR-BI mediated HDL lipid uptake; CHO ldlA[mSR-BI] cells, DiI-HDL uptake fluorescence, 3 h; 100 = double the neutral-control signal; activation, % at 12.5 µM; actives 0.096% (n = 320,000);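 active means mean replicate activation of at least 60% and every replicate at or above 60%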
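Assay system: LDL receptor-deficient CHO ldlA cells overexpressing murine SR-BI / Medium: BSA-supplemented, HEPES-buffered Ham's F12, pH 7.4 / Probe or stimulus: DiI-labelled HDL at 10 µg/mL final / Timing: compound with DiI-HDL co-incubation, 3 h at 37 °C / Technique: bottom-read cell fluorescence after medium removal, ex 550/em 595 nm / Measure: HDL uptake via cellular fluorescence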
HIF activator: HIF pathway transcriptional activation. actives 0.32% (n = 300,000). AID 1910. U2OS HRE-luciferase reporter, luminescence; normalized: DMSO 0%, desferrioxamine 100%. activation, % at 7.5 µM (by protocol);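 active means mean activation of at least 10% of the iron chelator positive control signal, with at least half of replicates also reaching 10%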
AHR activator: activators of human aryl hydrocarbon receptor; AHR-responsive luciferase reporter cells, luminescence; P35869; actives 2.5% (n = 320,000); activation, % at 5 µM; in the data active means activation above about 47%
Target sequence (P35869 whole entry, looked up): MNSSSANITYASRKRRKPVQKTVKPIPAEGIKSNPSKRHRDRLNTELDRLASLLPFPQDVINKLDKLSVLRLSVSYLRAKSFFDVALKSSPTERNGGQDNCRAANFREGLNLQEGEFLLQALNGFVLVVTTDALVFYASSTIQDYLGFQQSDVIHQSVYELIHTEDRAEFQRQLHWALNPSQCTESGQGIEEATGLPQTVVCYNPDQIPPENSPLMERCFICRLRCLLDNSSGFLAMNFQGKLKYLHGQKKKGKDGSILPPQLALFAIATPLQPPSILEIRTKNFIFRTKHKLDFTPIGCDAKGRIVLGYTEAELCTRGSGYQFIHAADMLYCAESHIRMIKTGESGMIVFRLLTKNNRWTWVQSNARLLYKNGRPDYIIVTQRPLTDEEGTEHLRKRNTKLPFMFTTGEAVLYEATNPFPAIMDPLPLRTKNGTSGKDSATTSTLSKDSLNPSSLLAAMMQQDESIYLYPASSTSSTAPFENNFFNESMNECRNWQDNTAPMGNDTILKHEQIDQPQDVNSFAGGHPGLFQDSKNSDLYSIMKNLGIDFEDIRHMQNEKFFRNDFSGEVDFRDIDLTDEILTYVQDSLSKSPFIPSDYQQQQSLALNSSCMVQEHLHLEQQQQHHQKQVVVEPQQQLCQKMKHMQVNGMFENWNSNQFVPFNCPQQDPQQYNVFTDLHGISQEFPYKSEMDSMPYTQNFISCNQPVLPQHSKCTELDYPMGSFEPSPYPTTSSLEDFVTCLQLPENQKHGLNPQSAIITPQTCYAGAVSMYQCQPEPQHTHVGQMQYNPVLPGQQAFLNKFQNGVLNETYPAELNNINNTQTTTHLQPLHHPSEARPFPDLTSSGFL
ABCB6 inh 2: human ABCB6 transporter inhibition; Q9NP58; K562-ABCB6 porphyrin accumulation, flow cytometry, 1 h; hits give low values; fluorescence ratio to DMSO, % at 10 µM; actives 0.19% (n = 360,000);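 active means fluorescence ratio to DMSO below 75%, the collection mean minus 3 SD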;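 further: signal is porphyrin accumulated inside mitochondria; lower ratio means ABCB6 inhibition with less porphyrin fluorescence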
GAA850 FXN act: increases GAA850 frataxin promoter reporter activity; AID 540364; HEK293 lucGAA850 FXN promoter luciferase reporter, 24 h; percent of 10 µM SAHA response; actives 0.56% (n = 360,000); activation, % at 6 µM;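 active means activation above the average of all compounds screened plus 3 SD, cutoff fixed separately per campaign, cut at about 7.5% in these data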
SR-BI HDL uptake: mouse SR-BI HDL lipid transfer inhibition; AID 488896; Q61009; inhibition, % at 12.5 µM; actives 0.96% (n = 320,000); ldlA[mSR-BI] CHO cells, DiI-HDL uptake fluorescence, 3 h;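 active means mean replicate inhibition of at least 70% and a set share of replicates each scoring 70 or more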
Each line names hits and unclear results; the compound was inactive in the other large screens. A selection: hits, their analogues and other compounds. The true share with any hit is near 3.9%.

CCN(CC)c1ccc(/C=N/NC(=O)c2c(Cl)cnn2C)c(O)c1	HIF activator 15
COc1ccccc1NC(=O)Nc1cccc(C)n1	none (no result: AHR activator)
O=C(O)C(=O)/C(=C\c1ccc([N+](=O)[O-])cc1)c1ccc2ccccc2n1	none
CCOC(=O)[C@@H]1[C@H]2COc3cc(OC)ccc3[C@@H]2N2C(=O)N(c3cccc(F)c3)C(=O)[C@@]12C	AHR activator 50.5
C=CCn1c(SCC(=O)NCCc2ccccc2)nc2c([nH]c3ccccc32)c1=O	AHR activator 60.1
Cc1cc(C)n(-c2nc3ccccc3nc2Nc2ccc3c(c2)OCO3)n1	AHR activator 76
CC1=NN(c2ccccc2)C(=O)C1N=Nc1cccc(O)c1 (configuration not stated)	none
Cc1cc(NC(=O)c2ccc(Cl)cc2)no1	none
Nc1c(-c2ccccn2)cnn1-c1nc(-c2ccc(F)cc2)cs1	AHR activator 63
Cc1cccc(C(=O)NCC(=O)N(C)CC(=O)Nc2ccc(N3CCOCC3)cc2)c1	none
N/C(=N\OC(=O)c1ccc(Cl)cc1Cl)c1cccnc1	none
O=c1cc(-c2ccc(F)cc2)oc2ccccc12	AHR activator 70.7
Cc1ccn2c(Nc3ccccc3)c(-c3ccccn3)nc2c1	none (no result: SR-BI DiI-HDL act, SR-BI HDL uptake)
COc1cccc(/C=N/Nc2ncnc(N)c2[N+](=O)[O-])c1OC	none
COc1ccccc1-c1nnc(-c2ccc(N3CCOCC3)cc2)o1	none
O=c1[nH]c(/C=C/c2cccc3ccccc23)nc2ccccc12	AHR activator 55.8
COc1ccccc1-c1cc(C(F)(F)F)nc(S(=O)(=O)CCCC(=O)NCc2ccc(F)cc2)n1	HIF activator 26.2
NC(=S)NN=C1CCC(C2CCCCC2)CC1 (configuration not stated)	SR-BI HDL uptake inconclusive (no result: HIF activator, AHR activator)
COc1ccc(C2CC(=O)Oc3c(C(CCN4CCOCC4)c4cc(OC)c(OC)c(OC)c4)c(OC)cc(OC)c32)cc1 (configuration not stated)	none
Cc1ccc(/C=N/Nc2ccccn2)s1	AHR activator 48.5 (no result: SR-BI DiI-HDL act, SR-BI HDL uptake)
Cc1ccc(C)c(CN2C(=O)C(C)Oc3ccc(C)cc32)c1 (configuration not stated)	SR-BI HDL uptake 77
Cc1ccc(OCCN2C(=O)c3ccccc3C2=O)c(C)c1	none
O=[N+]([O-])c1ccc(/C=N/Nc2ncc(Br)cn2)cc1	none (no result: AHR activator)
C/C(=N\NC(=O)C1(C)CC1(Br)Br)c1cccc(NC(=O)C2CCC2)c1 (configuration not stated)	none
COc1ccc(S(=O)(=O)N2CCN(c3cccc(C)c3C)CC2)cc1	none
COc1ccccc1NC(=O)Cn1cnc2sc(C(=O)Nc3ccc(OC)c(OC)c3)c(C)c2c1=O	SR-BI HDL uptake 83 (no result: HIF activator)
COc1ccc(-c2ccc3c(N)c(C(=O)c4cccc(OC)c4)sc3n2)cc1	AHR activator 77.3
Fc1ccc(-c2cnn3c(-c4cccs4)ccnc23)cc1	none (no result: AHR activator)
Cc1ccccc1-n1c(SCC(=O)NCC2CCCO2)nc2c([nH]c3ccccc32)c1=O (configuration not stated)	none
O=C(CO)c1c[nH]c2ccccc12	none (no result: SR-BI DiI-HDL act, HIF activator, AHR activator, SR-BI HDL uptake)
Cc1cccc(NC(=O)C2CC(=O)N/C(=N/N=C/c3ccco3)S2)c1 (configuration not stated)	none
O=C(Nc1nc2ccccc2s1)c1cc(-c2ccco2)nc2ccccc12	AHR activator 56
CC1=NN(C(=O)c2ccc(C)cc2)C(O)(C(F)(F)OC(F)(F)F)C1 (configuration not stated)	SR-BI HDL uptake 89.0
COc1ccc(C2=CC(=O)C[C@H](c3ccc(Cl)cc3)C2)cc1	none (no result: HIF activator)
CCOC(=O)c1c(C)[nH]c(C)c1C(=O)COC(=O)/C=C/c1ccc(OC)cc1	none (no result: HIF activator, AHR activator)
O=C(Nc1cnn(Cc2ccccc2)c1)c1cc2nc(-c3ccco3)cc(C(F)(F)F)n2n1	SR-BI HDL uptake 71
O=c1[nH]c(/C=C/c2ccccc2F)nc2ccccc12	none (no result: AHR activator)
O=C(CNC(=O)c1ccc2c(=O)n3c(nc2c1)CCC3)Nc1ccc(F)c(F)c1	none
CCOC(=O)c1c(NC(=S)Nc2cccc(C)c2)sc2c1CC(C)(C)SC2	SR-BI HDL uptake 87
O=C(/C=C/c1ccc(Cl)cc1)N1CCN(CCN2C(=O)c3cccc4cccc(c34)C2=O)CC1	SR-BI HDL uptake 77.9 (no result: HIF activator, AHR activator)
CCOC(=O)C1CCCN(c2c(NCCCN3CCCC(C)C3)c(=O)c2=O)C1 (configuration not stated)	none
COc1ccc(NC(=O)c2cc(-c3cc(OC)c(OC)c(OC)c3)nc3ccccc23)cc1OC	SR-BI HDL uptake 85
CC(C)N(C)Cc1nnnn1CC(=O)N(C)Cc1cccc(Cl)c1	none
COc1ccc(OC)c(Nc2nc(NCc3ccco3)nc(N)c2[N+](=O)[O-])c1	AHR activator 62 (no result: SR-BI DiI-HDL act, SR-BI HDL uptake)
COc1cc2c(cc1NC(=O)c1cccc(Br)c1)CCCC2	SR-BI HDL uptake 73.1
CCC1=NN(C(=O)c2cccc([N+](=O)[O-])c2)C(O)(c2ccc(C)cc2)C1 (configuration not stated)	SR-BI HDL uptake 76.0
COc1ccc(CCN2C(=O)c3cccc4cccc(c34)C2=O)cc1OC	AHR activator 69.7
COc1cccc(NC(=O)C2CCN(c3cnccn3)CC2)c1	none (no result: SR-BI DiI-HDL act, SR-BI HDL uptake)
Nc1ccc(-c2nc3ccc(N)cc3[nH]2)cc1	none
CSc1ncccc1C(=O)Nc1nccs1	none
Nc1ccccc1-n1cccc1	AHR activator 56
CN(C)C(=O)CN1CCN(Cc2nc(CC3CC3)no2)CC1	none
Cc1nn(-c2ccccc2)c(N)c1Sc1cccc([N+](=O)[O-])c1	none
CCc1cccc2c(C(=O)COC(=O)/C=C/c3ccc(O)c(OC)c3)c[nH]c12	SR-BI HDL uptake 75.5
Cc1ccccc1NC(=O)/C=C/c1ccc([N+](=O)[O-])s1	AHR activator 49.5
Cc1cccc(Nc2nc(N)nc(CSc3nccn3C)n2)c1	AHR activator 75.2
Cc1ccccc1NC(=O)Cc1nc(COC(=O)COc2cccc(C)c2C)cs1	none
CC1Cc2ccccc2N1C(=O)C1CCCN(S(=O)(=O)c2cccc3cccnc23)C1 (configuration not stated)	none (no result: HIF activator)
N#Cc1cn(CCOc2ccccc2F)c2ccccc12	AHR activator 49
CC(C)Oc1cccc(-c2cc(C(=O)NC(=S)N(C)c3ccccc3C(=O)O)c3ccccc3n2)c1	AHR activator 50
C=CCNc1ncnc2c1[nH]c1ccc(C)cc12	AHR activator 104.6
CC(C)C1Cc2c(sc3c2c(=O)n(-c2ccccc2)c2n[nH]c(=S)n32)CO1 (configuration not stated)	none
O=C(/C=C/c1ccc(F)cc1)NCCCN1CCN(CCCNC(=O)/C=C/c2ccc(F)cc2)CC1	none
